CYP2C19 inh: human CYP2C19 inhibition; P33261; CYP2C19 Supersomes, luciferin-H EGE luminescence, 30 min; inhibition, % at 5 µM; 21% of 96,000 active; AID 778;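 active = CYP2C19 inhibition above a set limit at 5 µM in the primary screen, cut at about 50% in these data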;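 also: plate controls were negative control wells for no effect and 2.5 mM tranylcypromine positive control for full effect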
Target sequence (P33261 whole entry, looked up): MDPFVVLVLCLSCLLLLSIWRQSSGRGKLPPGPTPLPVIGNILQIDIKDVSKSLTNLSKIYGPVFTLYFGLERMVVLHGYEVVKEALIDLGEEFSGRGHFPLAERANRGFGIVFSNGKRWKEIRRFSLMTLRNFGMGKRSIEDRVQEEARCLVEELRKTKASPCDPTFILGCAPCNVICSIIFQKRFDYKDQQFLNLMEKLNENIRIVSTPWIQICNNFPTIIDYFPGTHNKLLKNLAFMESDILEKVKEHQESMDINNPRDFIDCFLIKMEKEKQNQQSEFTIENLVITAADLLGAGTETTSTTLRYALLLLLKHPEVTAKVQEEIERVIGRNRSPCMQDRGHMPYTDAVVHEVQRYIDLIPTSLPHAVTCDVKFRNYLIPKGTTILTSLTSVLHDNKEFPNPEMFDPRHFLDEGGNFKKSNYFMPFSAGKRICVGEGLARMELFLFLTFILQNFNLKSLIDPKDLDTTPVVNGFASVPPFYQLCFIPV
Cav3 T inh: blocks human Cav3.2 T-type calcium channel; O95180; Cav3.2-expressing cells, Fluo-4 calcium fluorescence FDSS; active compounds read low; B-score at 10 µM; 4% of 100,000 active; AID 449739;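 active = single-dose well whose peak fluorescence ratio is a statistical outlier from its plate by either plate-standardised score or position-corrected B-score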
CYP2C9 activ: activators of human CYP2C9; recombinant CYP2C9, luciferin-H conversion, luminescence; active compounds read high; factor 1 = untreated enzyme, 0 = blocked; 1.4% of 96,000 active; activation factor at 5 µM; P11712;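 active = activation factor of 2 or more for CYP2C9 at a 5 µM dose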;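 also: 0 = sulfaphenazole-blocked wells and 1 = vehicle-only wells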
CYP2C9 inh: inhibitors of human CYP2C9. P11712. CYP2C9 Supersomes, luciferin-H conversion, luminescence. inhibition, % at 5 µM. 20% of 96,000 active. AID 777;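 active = blocking of liver enzyme CYP2C9 beyond about 50% at 5 µM, limit read from the data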
Rev-RRE block: HIV Rev-RRE protein-RNA interaction inhibition; P05866; Rev peptide-RRE RNA binding, FRET; inhibition, % at 8 µM; 0.79% of 97,000 active; AID 704;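 active = inhibition above the screen-wide mean plus 3 SD, cut at about 35% in these data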;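 also: 0% = median DMSO wells and 100% = median Neomycin B control wells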
Target sequence (P05866 whole entry, looked up): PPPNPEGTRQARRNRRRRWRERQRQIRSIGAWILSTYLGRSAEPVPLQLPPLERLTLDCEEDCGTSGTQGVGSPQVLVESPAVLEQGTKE
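Probe or stimulus: fluorescein-Rev peptide as binding partner; assay system: Cy5-tagged RRE RNA duplex with fluorescein-tagged Rev peptide; timing: 5 min compound–RNA preincubation, then 15 min with peptide, 25 °C; medium: HEPES pH 7.5 buffer with KCl, MgCl2, NaCl and EDTA; signal: fluorescein-to-Cy5 FRET, 480 nm excitation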
CYP2C19 activ: increases human CYP2C19 enzyme activity; P33261; recombinant CYP2C19, luciferin-H EGE luminescence; active compounds read high; 0 = fully inhibited enzyme, 1 = untreated enzyme; activation factor at 5 µM; 96,000 tested, under 10 active; AID 1025;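 active = activation factor of at least 2 at 5 µM in the primary screen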;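 also: 0 = wells with 2.5 mM tranylcypromine and 1 = vehicle-only wells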
Numbers without * were called inactive; · = no result shown; [ ] = dose if it differs, or a comment. Rows were chosen to be rich in hits. Some 27% of all compounds tested hit in one or more screens of this group.

SMILES | CYP2C19 inh | Cav3 T inh | CYP2C9 activ | CYP2C9 inh | Rev-RRE block | CYP2C19 activ
COc1ccc(-c2nn(-c3ccccc3)cc2C(=O)NCCCn2ccnc2)cc1 | 95.8* | 0.339 | 0 | 98.5* | 7.9 | 0
O=C(/C=C/c1cccc(Cl)c1)Nc1ccncc1 | 99.0* | 0.525 | 0 | 98.7* | -3.0 | 0
CCN1CCN(C(=O)c2ccc(COc3ccc(Cl)cc3)o2)CC1 | -2.9 | 1.06 | 1 | 1.1 | 6.1 | 1
O=C(Nc1cccc(N2CCCC2)c1)c1cccs1 | -2.4 | 0.41 | 0.9 | 11.6 | 5.0 | 1
COc1ccc(NC(=O)COC(=O)[C@@H]2CCCN2C(=O)c2cccs2)c(OC)c1 | 42.5 | 0.103 | 0.4 | 56.1* | 4.7 | 0.6
CCCOC(=O)NC(CC)COC(=O)Nc1cc(C)ccc1C (stereo not given) | 69.9* | -0.858 | 0.8 | 24.6 | -0.8 | 0.3
Cc1nc(C(C)(C)O)n(-c2ccccc2)n1 | 9.9 | 1.02 | 1 | 4.5 | 3.3 | 0.9
Cc1ccc(C(=O)NCCCN2CCOCC2)cc1N1CCCC1=O | -8.5 | 0.513 | 1 | -3.9 | 1.4 | 1.1
COc1ccc(-c2nc3ccccc3s2)cc1O | 40.9 | 0.124 | 0.3 | 71.9* | 6.2 | 0.6
COc1ccc(S(=O)(=O)N2CCC(C(N)=O)CC2)cc1 | · | -0.034 | · | · | 4.0 | ·
Cc1cc(C)nc(N2CCCC(C(=O)NCCc3cccc(F)c3)C2)n1 (stereo not given) | 39.2 | -0.265 | 1.6 | -64.0 | 2.9 | 0.6
Cc1cc(OCc2nn[nH]n2)c2c(C)c(CC(=O)O)c(=O)oc2c1 | 0.1 | 1.04 | 0.9 | 6.4 | 6.6 | 1
C=C(C)COc1ccc2oc(C)c(C(=O)OCCOC)c2c1 | 84.2* | -1.04 | 0.4 | 60.0* | 12.1 | 0.2
CCOc1cc(CNC(C)C)c(Cl)cc1OCC(=O)NCCc1ccccc1 | 76.7* | 2.15 | 0.7 | 33.1 | 3.8 | 0.2
O=C(COC(=O)[C@H](Cc1c[nH]c2ccccc12)NC(=O)c1ccc(Cl)cc1)Nc1ccc2c(c1)OCO2 | 46.9 | -2.15 | 0 | 98.5* | 2.1 | 0.5
CCOC(=O)C1CCCN(C(=O)c2sc3nc(-c4ccccc4)cn3c2C)C1 (stereo not given) | 59.1* | -0.233 | 0.4 | 56.0* | 7.7 | 0.4
O=C(Nc1cccnc1)C1(c2ccccc2)CCCC1 | 52.1* | -0.257 | 0.5 | 45.2 | 2.5 | 0.5
CC(=O)NS(=O)(=O)c1ccc(NC(=O)c2cc(-c3ccc(C)c(C)c3)nc3ccccc23)cc1 | 11.7 | 0.684 | 0.8 | 16.5 | -1.7 | 0.9
CCSc1ncc(/C=N/Nc2ccc([N+](=O)[O-])cc2)n1C | 0.5 | 0.612 | 1 | 3.5 | 65.8*[fluorescence artefact?] | 1
O=C(NCc1ccco1)C1CC(c2c(Cl)cccc2Cl)=NO1 (stereo not given) | 31.6 | 0.656 | 2.3* | -134.3 | 0.3 | 0.7
COc1ccccc1CNC(=O)C(CC(C)C)NC(=O)C1CCC(C)CC1 (stereo not given) | 10.5 | -5.84* | 0.8 | 16.4 | 10.0 | 0.9
COc1ccc(CCNc2nc(-c3cccnc3)cs2)cc1OC | 83.5* | -0.525 | 0.9 | 9.5 | 1.6 | 0.2
Cc1nn(C)c(C)c1S(=O)(=O)N(CC(=O)NC1CCCCCC1)c1ccc(C(C)C)cc1 | 9.8 | 0.138 | 0.9 | 6.5 | 6.1 | 0.9
COc1ccc(OCCCC(=O)NCC(C)C)cc1 | 42.4 | 0.646 | 0.8 | 18.7 | -4.9 | 0.6
Clc1ccc(CSc2cc3c(nn2)-c2ccccc2CC3)cc1 | 25.0 | -2.26 | 0.9 | 7.5 | 16.9 | 0.8
SMILES | CYP2C19 inh | Cav3 T inh | CYP2C9 activ | CYP2C9 inh | Rev-RRE block | CYP2C19 activ
COc1ccc(S(=O)(=O)N(C)CC(=O)Nc2cccc(C(C)=O)c2)cc1C | 46.7 | 1.02 | 1.3 | -30.1 | 3.0 | 0.5
[N-]=[N+]=CC(=O)c1ccnc(C(=O)C=[N+]=[N-])c1 | -5.4 | -0.906 | 1 | 4.7 | 6.1 | 1.1
O=C(NC1CCCC1)C(c1ccncc1)N(Cc1ccccc1)C(=O)Cc1cccs1 (stereo not given) | 60.8* | 0.611 | 0.6 | 39.4 | -2.1 | 0.4
O=S(=O)(Nc1nc(CN2CCOCC2)nc2sc3c(c12)CCCC3)c1cc(F)ccc1F | 0.1 | -1.49 | 0.4 | 62.6* | 3.1 | 1
CCOC(=O)c1sc(NC(=O)CSc2nnnn2-c2ccc(C)cc2)c(C(=O)OCC)c1C | 48.2 | -1.82 | 0.2 | 80.1* | 15.2 | 0.5
O=C(NCCCn1ccnc1)C(=O)NCc1ccc(Cl)cc1 | · | -0.162 | · | · | 4.5 | ·
COc1ccc(Cn2nnnc2C(c2cccs2)N2CCN(c3ccccc3)CC2)cc1 (stereo not given) | 6.1 | -3.53 | 0.7 | 28.5 | 3.5 | 0.9
O=C(Nc1ccccc1C(=O)N1CCN(c2ccccc2)CC1)c1ccco1 | 62.1* | 1.1 | 0.4 | 56.9* | -0.1 | 0.4
CCn1c(CNC(=O)COc2ccc(C(C)C)cc2)nnc1SCC(=O)Nc1ccccc1C(C)C | 23.8 | -2.33 | 0.7 | 30.0 | 2.8 | 0.8
C=CCn1c(=O)c2c3c(sc2n2c(Nc4ccc(OC)cc4)nnc12)CCCC3 | 21.0 | -0.834 | 0.2 | 78.8* | 5.9 | 0.8
CCOC(=O)COc1ccc(C(=O)c2ccccc2)c(O)c1 | 8.5 | -0.00399 | 1 | -3.6 | 3.0 | 0.9
Cc1[nH]c2ccccc2c1SCCNC(=O)c1ccc(Br)o1 | · | -4.14* | · | · | 4.6 | ·
CCSc1ccc(NC(=O)c2cccnc2)cc1 | -2.3 | 0.11 | 0.9 | 12.1 | 7.8 | 1
CC1(C)CC(=O)C=C(Nc2cccc(O)c2)C1 | 3.3 | -0.0151 | 0.9 | 7.9 | 5.5 | 1
O=C(N1CCOCC1)N1c2ccccc2Sc2ccccc21 | 55.4* | -1.18 | 0.8 | 19.0 | -2.1 | 0.4
Cc1nn(-c2ccccc2)c(-c2ccccc2)c1C(=O)O | -0.8 | 0.0582 | 0.7 | 30.8 | 4.1 | 1
CCOC(=O)N1CCN(CC(=O)Nc2c(C(=O)OC)[nH]c3ccccc23)CC1 | 27.5 | 0.404 | 1.1 | -5.1 | 1.8 | 0.7
CN1C(=O)c2ccccc2C(C(=O)NCC2CCCO2)C1c1c[nH]c2ccccc12 (stereo not given) | -20.2 | 0.198 | 1.2 | -21.8 | 6.0 | 1.2
CCN(CCCn1c(SCC#N)nc2ccccc2c1=O)c1ccccc1 | 77.4* | -5.36* | 0.1 | 92.7* | 3.8 | 0.2
CN(C)c1ccc(NC(=O)Cn2c(=O)n(Cc3ccccc3)c(=O)c3ccccc32)cc1 | -8.3 | 0.0391 | 1 | 3.4 | 2.6 | 1.1
CC(C)OCCCNC(=O)c1ccncc1 | 89.3* | 0.209 | 0.2 | 75.4* | · | 0.1
COc1ccc(-c2nc(CSCC(=O)N3CCN(C(=O)c4ccco4)CC3)c(C)o2)cc1OC | 39.7 | 0.277 | 0.6 | 39.4 | 9.0 | 0.6

Screens as filed in PubChem.
